Assay results from different studies.
Protocols differ between the studies behind these lines.
RPS6KA4 N-terminal kinase domain: Ribosomal protein S6 kinase alpha-4, N-terminal kinase domain (RPS6KA4, Homo sapiens, UniProt O75676)
RPS6KA4 C-terminal kinase domain: Ribosomal protein S6 kinase alpha-4, C-terminal kinase domain (RPS6KA4, Homo sapiens, UniProt O75676)
RPS6KA4: Ribosomal protein S6 kinase alpha-4 (RPS6KA4, Homo sapiens, UniProt O75676)

c1ccc(CNc2nc(N3CCOc4ccccc43)nc3c2CCCC3)cc1
inhibition (RPS6KA4 N-terminal kinase domain; target engagement in cells, inhibitor, chemoproteomics; 20 mM): 2.6%

Nc1ncnc2occ(-c3ccc(NC(=O)Nc4cc(C(F)(F)F)ccc4F)cc3)c12
remaining signal (RPS6KA4 C-terminal kinase domain; cell-free assay, inhibitor; 20 µM): 68%

CCS(=O)(=O)c1cc2cc(C[C@@](O)(CC(C)(C)c3ccc(F)cc3C(N)=O)C(F)(F)F)[nH]c2cn1
remaining binding (RPS6KA4 N-terminal kinase domain; cell-free assay, competition with immobilised ligand; 1 µM): 78%

Clc1ccc(Nc2nnc(Cc3ccncc3)c3ccccc23)cc1
remaining signal (RPS6KA4; cell-free assay; 0.5 µM): 98%

CNc1cccc2cc(C(=O)Nc3ccc(C(=O)O)cc3)c(=O)[nH]c12
inhibition (RPS6KA4; enzyme activity, inhibitor; 10 µM): 8.2%

N[C@H]1CCN(c2nccc(-c3cnn4ncccc34)n2)C1
remaining binding (RPS6KA4 N-terminal kinase domain; binding, competition with immobilised ligand; 1 µM): 91%

O=C1Nc2ccc(Cl)cc2C1=Cc1cc(Cl)c(O)c(Cl)c1
remaining signal (RPS6KA4; cell-free assay; 0.5 µM): 98%

Cc1ccc(NC(=O)c2ccc(C)c(C(F)(F)F)c2)cc1C#Cc1nn(C2CCC(O)CC2)c2ncnc(N)c12 (stereo not shown)
remaining signal (RPS6KA4; cell-free assay; 10 µM): 70%

COc1cc2ncnc(Nc3ccc(Oc4ccccc4)cc3C)c2cc1OC
inhibition (RPS6KA4; enzyme activity, inhibitor; 1 µM): 1%

CCCOc1ccc(OC)c(F)c1C(=O)c1ccc(C(=O)N[C@@H]2CNC[C@H]2NC(=O)c2ccc3[nH]ncc3c2)cc1
remaining activity (RPS6KA4; enzyme activity, inhibitor; 10 µM): 4%

CN1CC(Oc2cnc(C#N)cc2-c2ccn3nc(NC(=O)C4CC4)cc3c2)C1
inhibition (RPS6KA4; enzyme activity, inhibitor; 1 µM): -1%

CN(c1nccc(-c2cnn3ncccc23)n1)C1CC1
remaining binding (RPS6KA4 N-terminal kinase domain; binding, competition with immobilised ligand; 1 µM): 100%

CC(C)(O)[C@H]1CC[C@H](Nc2ccc3ncc(-c4cccc(C(F)(F)F)c4)n3n2)CC1
remaining activity (RPS6KA4; enzyme activity, inhibitor; 1 µM): 92.4%

CC(C)(C)c1nc(-c2cccc(NS(=O)(=O)c3c(F)cccc3F)c2F)c(-c2ccnc(N)n2)s1
remaining activity (RPS6KA4; enzyme activity, inhibitor, radiometric; 1 µM): 86%

Cc1sc(C(=O)NC2COC2)cc1-n1cc(NC(=O)Nc2c(F)cccc2Cl)cn1
remaining activity (RPS6KA4; enzyme activity, inhibitor; 10 µM): 105%

COc1cccc2c(NCc3ccccc3)nc(-n3c(N)nc4ccccc43)nc12
inhibition (RPS6KA4 N-terminal kinase domain; target engagement in cells, inhibitor, chemoproteomics; 20 mM): 7.3%

Cc1cc(NC(=O)c2cccc3cc(-c4cccc5[nH]nc(N)c45)ccc23)ccc1F
activity vs control (RPS6KA4; enzyme activity, inhibitor; 0.1 µM): 103%

O=C(Nc1cccnn1)N1CC(C/C=C/c2cncc(Oc3ccc(C(F)(F)F)cn3)n2)C1
remaining binding (RPS6KA4 C-terminal kinase domain; cell-free assay, competition with immobilised ligand; 1 µM): 92%

CCN(CC)CCNC(=O)c1c(C)[nH]c(/C=C2\C(=O)Nc3ccc(F)cc32)c1C
remaining signal (RPS6KA4; cell-free assay; 0.5 µM): 50.8%

CC(=O)C1=C(C)N(c2cccc(C(F)(F)F)c2)C(=O)N[C@@H]1c1ccc(C#N)nc1
remaining binding (RPS6KA4 C-terminal kinase domain; cell-free assay, competition with immobilised ligand; 1 µM): 78.8%

N#CCCc1ccc2c(c1)-c1[nH]c3ccc([N+](=O)[O-])cc3c1CC(=O)N2
remaining signal (RPS6KA4; cell-free assay; 0.5 µM): 85.8%

CO[C@H]1CC[C@H](CNc2ccc(S(=O)(=O)NC(=O)c3ccc(N4CCN(CC5=C(c6ccc(Cl)cc6)CC(C)(C)CC5)CC4)cc3Oc3cnc4[nH]ccc4c3)cc2[N+](=O)[O-])CC1
remaining binding (RPS6KA4 N-terminal kinase domain; cell-free assay, competition with immobilised ligand; 1 µM): 95%

CN(C)c1nccc(-c2cnn3ncccc23)n1
remaining binding (RPS6KA4 N-terminal kinase domain; binding, competition with immobilised ligand; 1 µM): 82%

C[C@H](NC(=O)c1cnc2n1[C@](C)(Cc1ccc(C#N)cc1)C(=O)N2c1cc(Cl)c(F)c(Cl)c1)C(=O)NC1(c2ccccn2)CC1
remaining binding (RPS6KA4 C-terminal kinase domain; cell-free assay, competition with immobilised ligand; 1 µM): 92%

C[C@@H]1CCN(c2nccc(-c3cnn4ncccc34)n2)C1
remaining binding (RPS6KA4 N-terminal kinase domain; binding, competition with immobilised ligand; 1 µM): 60%

Cc1cc(C)c(-n2ccn3nc(-c4cccnc4)cc23)cc1NC(=O)c1cc(C#N)cc(S(F)(F)(F)(F)F)c1
remaining binding (RPS6KA4 C-terminal kinase domain; cell-free assay, competition with immobilised ligand; 0.1 µM): 79.3%

CN(C)c1nccc(-c2cnc3ncccn23)n1
remaining binding (RPS6KA4 N-terminal kinase domain; binding, competition with immobilised ligand; 1 µM): 80%

Cc1cc(-n2nc(Cc3cc(F)cc(C(F)(F)F)c3)nc2C)ccc1C(N)=O
remaining binding (RPS6KA4 N-terminal kinase domain; cell-free assay, competition with immobilised ligand; 1 µM): 95%

CCCS(=O)(=O)Nc1ccc(F)c(C(=O)c2c[nH]c3ncc(-c4ccc(Cl)cc4)cc23)c1F
inhibition (RPS6KA4; enzyme activity, inhibitor; 1 µM): < 10%

Cc1nc(Cc2cccc(C(F)(F)F)c2)sc1-c1ccc(C(N)=O)nc1
remaining binding (RPS6KA4 C-terminal kinase domain; cell-free assay, competition with immobilised ligand; 1 µM): 100%

Cn1cncc1C1=CN(c2ncnc3[nH]cnc23)CCS1
inhibition (RPS6KA4; enzyme activity, inhibitor, radiometric; 2 µM): 75.5%
